From ChEMBL document CHEMBL1151814, “Ambuic acid and torreyanic acid derivatives from the endolichenic fungus Pestalotiopsis sp” (J Nat Prod, 2009)
Activity calls are given as the source filed them. No cut-off for these calls is given here.

What was measured:
Type in all cases: functional, organism-based
[1] = tested on: Staphylococcus aureus; assay: Antibacterial activity against Staphylococcus aureus ATCC 6538 after 24 hrs by NCCLS method; conditions: ATCC 6538, 24 h
In short: (§1)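 Bacteria grown on Mueller-Hinton agar; inoculum from broth culture at 37 °C for 24 h, final suspension 10^6 cells/mL in MHB. Serial dilutions from 10 mg/mL DMSO stock, tested in triplicate per NCCLS recommendations. Absorbance read at 595 nm after incubation. Inhibition rate plotted against concentration to give IC50. Controls were antimicrobial peptide AMP and streptomycin.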

[2] = tested on: Streptococcus pneumoniae; assay: Antibacterial activity against Streptococcus pneumoniae CGMCC 1.1692 after 24 hrs by NCCLS method; conditions: CGMCC 1.1692, 24 h; in short: as §1
[3] = tested on: Escherichia coli; assay: Antibacterial activity against Escherichia coli CGMCC 1.2340 after 24 hrs by NCCLS method; conditions: CGMCC 1.2340, 24 h; in short: as §1
[4] = tested on: Candida albicans; assay: Antifungal activity against Candida albicans ATCC 10231 after 48 hrs by NCCLS method; conditions: ATCC 10231, 48 h
In short: (§2)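 Yeasts grown on Sabouraud dextrose agar; inoculum from broth culture at 28 °C for 48 h, final suspension 10^5 cells/mL in SDB. Serial dilutions from 10 mg/mL DMSO stock in triplicate per NCCLS. A595 read after incubation; IC50 derived from inhibition rate versus concentration plot. Fluconazole served as positive control.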

[5] = tested on: Geotrichum candidum; assay: Antifungal activity against Geotrichum candidum AS2.498 after 48 hrs by NCCLS method; conditions: AS2.498, 48 h; in short: as §2
[6] = tested on: Aspergillus fumigatus; assay: Antifungal activity against Aspergillus fumigatus ATCC 10894 after 48 hrs by NCCLS method
In short: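 Mould grown on potato dextrose agar; inoculum from broth culture at 28 °C for 48 h, final 10^4 mycelial fragments/mL in PDB. Compounds serially diluted from 10 mg/mL DMSO stock, triplicate wells per NCCLS. Absorbance at 595 nm after incubation; IC50 from inhibition rate plotted versus concentration. Fluconazole positive control.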

Compound	IC50 [1] [µM]	IC50 [2] [µM]	IC50 [3] [µM]	IC50 [4] [µM]	IC50 [5] [µM]	Activity [6]
CCCCC/C=C/C1=C2COC(C)(C)O[C@H]2[C@H]2O[C@@]2(C/C=C(\C)C(=O)O)C1=O	> 50	> 50	> 50	> 50	> 50	inactive
CCCCC/C=C/C1=C(CO)C(=O)C[C@](O)(C/C=C(\C)C(=O)O)[C@H]1O	> 50	> 50	> 50	> 50	> 50	inactive
CCCCCC1O[C@H]2C3=C(C(=O)[C@@]4(C/C=C(\C)C(=O)O)OC4[C@H]3O)C1C1C(CCCCC)OC=C3C(=O)C4O[C@]4(C/C=C(\C)C(=O)O)C(=O)C312 (stereo not given in full)	> 50	> 50	> 50	> 50	> 50	inactive
CCCCCCCC1=C(CO)[C@@H](O)[C@H]2O[C@@]2(C/C=C(\C)C(=O)O)C1=O	> 50	> 50	> 50	> 50	> 50	inactive
CCC(=O)CC/C=C/C1=C(CO)[C@@H](O)[C@H]2O[C@@]2(C/C=C(\C)C(=O)O)C1=O	> 50	> 50	> 50	> 50	> 50	inactive

Now from value to compound, other results behind:

IC50 [1] [µM]	IC50 [2] [µM]	IC50 [3] [µM]	IC50 [4] [µM]	IC50 [5] [µM]	Compound	Activity [6]
> 50	> 50	> 50	> 50	> 50	CCC/C=C/C=C/C1=C(CO)[C@@H](O)[C@H]2O[C@@]2(C/C=C(\C)C(=O)O)C1=O	inactive
27.8					CCCCC/C=C/C1=C(COC(C)=O)[C@@H](O)[C@H]2O[C@@]2(C/C=C(\C)C(=O)O)C1=O	inactive
43.9					CCCCC/C=C/C1=C(CO)[C@H](O)[C@H]2O[C@@]2(C/C=C(\C)C(=O)O)C1=O [AMBUIC ACID]	inactive
